Source: ChEMBL document CHEMBL3286371, “wALADin benzimidazoles differentially modulate the function of porphobilinogen synthase orthologs” (J Med Chem, 2014)
Activity calls are given as the source filed them. The calls are words filed in the database; no cut-off is given here.

Tests used:
[1] = target: T1, Delta-aminolevulinic acid dehydratase, chloroplastic (Pisum sativum, UniProt P30124); experiment: Inhibition of Pisum sativum PBGS using 5-ALA as substrate; design: species or system Lathyrus oleraceus
T1 sequence (P30124 whole entry): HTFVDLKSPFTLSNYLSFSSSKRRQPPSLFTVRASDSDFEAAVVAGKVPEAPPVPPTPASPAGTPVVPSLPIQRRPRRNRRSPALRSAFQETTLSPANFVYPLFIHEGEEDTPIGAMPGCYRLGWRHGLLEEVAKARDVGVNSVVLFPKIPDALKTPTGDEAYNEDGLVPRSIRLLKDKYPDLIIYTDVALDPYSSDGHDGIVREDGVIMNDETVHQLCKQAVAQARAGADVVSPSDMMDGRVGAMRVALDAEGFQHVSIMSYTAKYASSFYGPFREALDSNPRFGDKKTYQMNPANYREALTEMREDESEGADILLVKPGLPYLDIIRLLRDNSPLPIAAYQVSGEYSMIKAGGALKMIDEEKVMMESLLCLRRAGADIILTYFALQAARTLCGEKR
In short: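 Pea (P. sativum) PBGS at 300 nM subunit in 100 mM BTP-HCl pH 8.5 with 1 mM MgCl2, 5 mM DTT and 0.2 mM 5-ALA, 15 min at 36 °C. Porphobilinogen detected with Ehrlich's reagent. Activity normalized to 6.7% DMSO control as 100%. IC50 from variable-slope normalized-response fit.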

[2] = target: T2, Delta-aminolevulinic acid dehydratase (Wolbachia sp. subsp. Brugia malayi (strain TRS), UniProt Q5GSR3); experiment: Inhibition of C-terminal His-tagged Wolbachia PBGS using 5-ALA as substrate
T2 sequence (Q5GSR3 whole entry): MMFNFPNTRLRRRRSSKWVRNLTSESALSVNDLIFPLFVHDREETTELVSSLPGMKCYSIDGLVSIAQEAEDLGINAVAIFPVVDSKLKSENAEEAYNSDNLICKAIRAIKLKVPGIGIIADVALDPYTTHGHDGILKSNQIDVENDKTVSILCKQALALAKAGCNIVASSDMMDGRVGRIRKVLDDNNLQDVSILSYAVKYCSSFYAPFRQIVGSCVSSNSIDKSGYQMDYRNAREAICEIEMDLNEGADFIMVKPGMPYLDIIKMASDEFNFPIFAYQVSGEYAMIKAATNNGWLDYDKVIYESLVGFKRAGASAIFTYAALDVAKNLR

[3] = target: T3, Delta-aminolevulinic acid dehydratase (Escherichia coli (strain K12), UniProt P0ACB2); experiment: Stimulation of Escherichia coli recombinant PBGS using 5-ALA as substrate
T3 sequence (P0ACB2 whole entry): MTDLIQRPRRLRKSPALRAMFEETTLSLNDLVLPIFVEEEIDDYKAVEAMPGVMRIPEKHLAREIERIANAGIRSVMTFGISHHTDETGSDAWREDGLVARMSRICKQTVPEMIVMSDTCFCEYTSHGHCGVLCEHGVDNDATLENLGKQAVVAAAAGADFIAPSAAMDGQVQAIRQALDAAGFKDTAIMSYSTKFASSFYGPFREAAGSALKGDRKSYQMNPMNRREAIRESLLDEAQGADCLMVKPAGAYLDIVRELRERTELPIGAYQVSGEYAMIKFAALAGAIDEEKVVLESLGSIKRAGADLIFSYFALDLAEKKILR
In short: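 E. coli PBGS at 200 nM subunit in 100 mM BTP-HCl pH 8.1 with 1 mM MgCl2, 10 μM ZnCl2, 5 mM DTT and 0.2 mM 5-ALA, 10 min at 36 °C. Porphobilinogen detected with Ehrlich's reagent. Activity normalized to control with 6.7% DMSO set at 100%. EC50 by log(agonist) vs response variable-slope fit.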

[4] = target: Delta-aminolevulinic acid dehydratase (Yersinia enterocolitica W22703) (UniProt F4MUJ9); experiment: Stimulation of Yersinia enterocolitica recombinant PBGS expressed in Escherichia coli using 5-ALA as substrate relative to control
In short: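 Y. enterocolitica PBGS, expressed in E. coli from pET3, at 150 nM subunit in 100 mM BTP-HCl pH 8.0 with 1 mM MgCl2, 5 mM DTT, 100 mM KCl and 0.2 mM 5-ALA, 10 min at 36 °C. Porphobilinogen read with Ehrlich's reagent. Activity normalized to 6.7% DMSO control as 100%. EC50 from variable-slope agonist fit.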

[5] = target: T4, Delta-aminolevulinic acid dehydratase (Pseudomonas aeruginosa (strain ATCC 15692 / PAO1 / 1C / PRS 101 / LMG12228), UniProt Q59643); experiment: Stimulation of Pseudomonas aeruginosa PAO1 recombinant PBGS using 5-ALA as substrate
In short: (§1)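 His-tagged PaPBGS at 150 nM subunit in 100 mM Tris-HCl pH 8.0 with 1 mM MgCl2, 100 mM KCl and 0.2 mM 5-ALA, 10 min at 36 °C, with turnover at most 30%. Porphobilinogen read with Ehrlich's reagent. Activity normalized to 6.7% DMSO control as 100%. EC50 from variable-slope agonist fit.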

[6] = target: Delta-aminolevulinic acid dehydratase (Pseudomonas aeruginosa (strain ATCC 15692 / PAO1 / 1C / PRS 101 / LMG12228)) (UniProt Q59643); experiment: Stimulation of Pseudomonas aeruginosa PAO1 recombinant PBGS using 5-ALA as substrate relative to control; in short: as §1
[7] = Stimulation of Toxoplasma gondii recombinant PBGS using 5-ALA as substrate
In short: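 T. gondii PBGS, expressed from pET-21b in BL21 E. coli and purified, at 250 nM subunit in 100 mM Tris-HCl pH 8.0 with 1 mM MgCl2, 5 mM DTT and 0.2 mM 5-ALA, 20 min at 36 °C. Porphobilinogen detected with Ehrlich's reagent. Activity normalized to 6.7% DMSO control. EC50 by variable-slope agonist fit.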

Toxoplasma gondii [8] = experiment: Stimulation of Toxoplasma gondii recombinant PBGS using 5-ALA as substrate relative to control
In short: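 Recombinant T. gondii PBGS (hemB in pET-21b, expressed in BL21 E. coli) at 250 nM subunit in 100 mM Tris-HCl pH 8.0, 1 mM MgCl2, 5 mM DTT, with 200 μM 5-ALA, 20 min at 36 °C. Porphobilinogen was read with Ehrlich's reagent, and turnover was kept at or below 30%.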

[9] = target: T5, Delta-aminolevulinic acid dehydratase (Drosophila melanogaster, UniProt Q9VTV9); experiment: Inhibition of Drosophila melanogaster recombinant PBGS using 5-ALA as substrate
T5 sequence (Q9VTV9 whole entry): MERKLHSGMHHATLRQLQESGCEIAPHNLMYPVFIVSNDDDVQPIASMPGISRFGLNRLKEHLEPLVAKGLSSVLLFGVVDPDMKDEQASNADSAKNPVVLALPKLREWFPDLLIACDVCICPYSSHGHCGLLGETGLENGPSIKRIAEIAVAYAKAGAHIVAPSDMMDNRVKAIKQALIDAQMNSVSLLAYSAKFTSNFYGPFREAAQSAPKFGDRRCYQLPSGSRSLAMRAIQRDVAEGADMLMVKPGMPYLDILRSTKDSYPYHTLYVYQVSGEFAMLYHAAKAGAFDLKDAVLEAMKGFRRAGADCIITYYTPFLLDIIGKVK

[10] = target: T6, Delta-aminolevulinic acid dehydratase (Homo sapiens, UniProt P13716); experiment: Inhibition of human PBGS using 5-ALA as substrate
T6 sequence (P13716 whole entry): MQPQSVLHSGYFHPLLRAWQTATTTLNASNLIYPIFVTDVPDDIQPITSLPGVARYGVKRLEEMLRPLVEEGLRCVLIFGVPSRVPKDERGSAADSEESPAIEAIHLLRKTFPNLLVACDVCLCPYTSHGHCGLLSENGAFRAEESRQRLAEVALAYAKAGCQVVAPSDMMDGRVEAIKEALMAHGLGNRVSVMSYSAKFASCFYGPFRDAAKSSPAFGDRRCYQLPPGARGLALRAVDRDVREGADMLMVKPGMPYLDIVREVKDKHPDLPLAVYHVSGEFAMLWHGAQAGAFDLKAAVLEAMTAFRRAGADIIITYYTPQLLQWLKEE

[11] = target: T7, Delta-aminolevulinic acid dehydratase (Escherichia coli (strain K12)) (UniProt P0ACB2); experiment: Stimulation of Escherichia coli recombinant PBGS using 5-ALA as substrate relative to control
T7 sequence (whole entry): T3 sequence (P0ACB2 whole entry)
In short: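 E. coli PBGS at 200 nM subunit in 100 mM BTP-HCl pH 8.1 with 1 mM MgCl2, 10 μM ZnCl2, 5 mM DTT and 0.2 mM 5-ALA, 10 min at 36 °C. Porphobilinogen detected with Ehrlich's reagent. EC50 by log(agonist) vs response variable-slope fit.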

[12] = target: Delta-aminolevulinic acid dehydratase (Yersinia enterocolitica W22703, UniProt F4MUJ9); experiment: Stimulation of Yersinia enterocolitica recombinant PBGS expressed in Escherichia coli using 5-ALA as substrate
[13] = target: Delta-aminolevulinic acid dehydratase (Pseudomonas aeruginosa (strain ATCC 15692 / PAO1 / 1C / PRS 101 / LMG12228)) (UniProt Q59643); experiment: Inhibition of Pseudomonas aeruginosa PAO1 recombinant PBGS using 5-ALA as substrate at […]
[14] = target: T4, Delta-aminolevulinic acid dehydratase; experiment: Inhibition of Pseudomonas aeruginosa PAO1 recombinant PBGS using 5-ALA as substrate
In short: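 Turnover kept at or below 30%. Porphobilinogen measured with Ehrlich's reagent. IC50 by variable-slope fit of activity normalized to DMSO control.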

[15] = Ratio of IC50 for Pisum sativum PBGS to IC50 for C-terminal His-tagged Wolbachia PBGS
[16] = target: T7, Delta-aminolevulinic acid dehydratase (Escherichia coli (strain K12)); experiment: Stimulation of Escherichia coli recombinant PBGS using 5-ALA as substrate at […]
[17] = target: T7, Delta-aminolevulinic acid dehydratase (Escherichia coli (strain K12)); experiment: Inhibition of Escherichia coli recombinant PBGS using 5-ALA as substrate at […]
[18] = target: Delta-aminolevulinic acid dehydratase (Yersinia enterocolitica W22703) (UniProt F4MUJ9); experiment: Stimulation of Yersinia enterocolitica recombinant PBGS expressed in Escherichia coli using 5-ALA as substrate at […]
[19] = target: Delta-aminolevulinic acid dehydratase (Yersinia enterocolitica W22703) (UniProt F4MUJ9); experiment: Inhibition of Yersinia enterocolitica recombinant PBGS expressed in Escherichia coli using 5-ALA as substrate at […]
[20] = target: Delta-aminolevulinic acid dehydratase (Pseudomonas aeruginosa (strain ATCC 15692 / PAO1 / 1C / PRS 101 / LMG12228)) (UniProt Q59643); experiment: Stimulation of Pseudomonas aeruginosa PAO1 recombinant PBGS using 5-ALA as substrate at […]
Toxoplasma gondii [21] = experiment: Stimulation of Toxoplasma gondii recombinant PBGS using 5-ALA as substrate at […]
Toxoplasma gondii [22] = experiment: Inhibition of Toxoplasma gondii recombinant PBGS using 5-ALA as substrate at […]

T4 sequence (Q59643 whole entry): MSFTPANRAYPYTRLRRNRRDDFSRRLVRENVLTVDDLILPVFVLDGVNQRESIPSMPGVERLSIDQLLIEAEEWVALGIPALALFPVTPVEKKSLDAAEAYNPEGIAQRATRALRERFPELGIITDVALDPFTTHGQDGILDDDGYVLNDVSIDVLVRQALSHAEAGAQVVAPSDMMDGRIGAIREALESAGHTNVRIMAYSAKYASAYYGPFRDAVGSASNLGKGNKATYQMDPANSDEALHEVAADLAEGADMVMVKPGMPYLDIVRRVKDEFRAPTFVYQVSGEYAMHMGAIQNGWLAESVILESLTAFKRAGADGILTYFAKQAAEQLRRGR
Delta-aminolevulinic acid dehydratase (Pseudomonas aeruginosa (strain ATCC 15692 / PAO1 / 1C / PRS 101 / LMG12228)), sequence (Q59643 whole entry): as above
Delta-aminolevulinic acid dehydratase (Yersinia enterocolitica W22703), sequence (F4MUJ9 as listed by the source): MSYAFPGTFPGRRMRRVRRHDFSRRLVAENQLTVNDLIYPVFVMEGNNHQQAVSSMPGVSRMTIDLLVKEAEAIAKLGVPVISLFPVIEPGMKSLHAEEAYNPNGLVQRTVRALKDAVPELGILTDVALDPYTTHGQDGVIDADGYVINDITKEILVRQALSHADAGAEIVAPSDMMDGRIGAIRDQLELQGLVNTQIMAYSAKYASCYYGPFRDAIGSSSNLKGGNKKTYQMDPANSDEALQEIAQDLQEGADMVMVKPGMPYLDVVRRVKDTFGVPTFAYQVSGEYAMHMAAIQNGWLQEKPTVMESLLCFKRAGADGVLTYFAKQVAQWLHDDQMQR
Delta-aminolevulinic acid dehydratase (Yersinia enterocolitica W22703, UniProt F4MUJ9), sequence (F4MUJ9 whole entry, one chain of several): as the sequence (F4MUJ9 as listed by the source) above

| SMILES | IC50 [1] [µM] | IC50 [2] [µM] | EC50 [3] [µM] | Smax [4] [%] | EC50 [5] [µM] | Smax [6] [%] | EC50 [7] [µM] | Smax (Toxoplasma gondii [8]) [%] | IC50 [9] [µM] | IC50 [10] [µM] | inhibition [13] | IC50 [14] [µM] | Smax [16] [%] | inhibition [17] | Smax [18] [%] | inhibition [19] | Smax [20] [%] | Smax (Toxoplasma gondii [21]) [%] | inhibition (Toxoplasma gondii [22]) | also measured |
| --- | --- | --- | --- | --- | --- | --- | --- | --- | --- | --- | --- | --- | --- | --- | --- | --- | --- | --- | --- | --- |
| O=C(O)c1ccc2c(c1)nc(CCNC(=O)c1cccs1)n2Cc1ccc(C(F)(F)F)cc1 | 44.3 | 38.6 | 39 | 142 | 68 | 140 | 37 | 118 | 1010 | 637 | – | – | – | – | – | – | – | – | – | – |
| O=C(NCCc1nc2c(C(=O)O)cccc2n1Cc1cccc(C(F)(F)F)c1)c1cccs1 | > 500 | 500 | 19 | 123 | 15 | 136 | 21 | 130 | > 1000 | 500 | inactive | – | – | – | – | – | – | – | – | Smax [11]: 116%; EC50 [12]: 23 µM |
| O=C(O)c1c2c(nc3ccccc13)CCN(C(=O)c1cccc(C(F)(F)F)c1)C2 | 88.2 | – | – | – | – | – | – | – | > 1000 | – | inactive | 475 | 100 | inactive | 100 | inactive | 100 | 100 | inactive | Ratio IC50 [15]: 10 |
| O=C(O)c1ccc2c(c1)ncn2Cc1cccc(C(F)(F)F)c1 | 18.5 | 13 | – | – | – | – | – | – | 340 | 197 | inactive | 94 | 100 | inactive | 100 | inactive | 100 | 100 | inactive | – |
